In paper PMC4263960 (Pediatric blood & cancer, 2013):

Tests used:
Rh41 cell line = experiment: DIMSCAN in vitro cytotoxicity testing, Rh41; assay type: cell-based
Outline: (§1)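 Test compound incubated with cells of a 24-line pediatric cancer panel for 96 h at 0.1 nM to 1 μM, then assessed by DIMSCAN. Relative IC50 (rIC50) derived per line. Panel comparison value is the panel rIC50 divided by the rIC50 of each cell line.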

CHLA-266 cell line = experiment: DIMSCAN in vitro cytotoxicity testing, CHLA-266; assay type: cell-based
Outline: as §1

NB-EBc1 cell line = experiment: DIMSCAN in vitro cytotoxicity testing, NB-EBc1; assay type: cell-based
Outline: as §1

CHLA-90 cell line = experiment: DIMSCAN in vitro cytotoxicity testing, CHLA-90; assay type: cell-based
Outline: as §1

CHLA-136 cell line = experiment: DIMSCAN in vitro cytotoxicity testing, CHLA-136; assay type: cell-based
Outline: as §1

NALM-6 cell line = experiment: DIMSCAN in vitro cytotoxicity testing, NALM-6; assay type: cell-based
Outline: as §1

COG-LL-317 cell line = experiment: DIMSCAN in vitro cytotoxicity testing, COG-LL-317; assay type: cell-based
Outline: as §1

Kasumi-1 cell line = experiment: DIMSCAN in vitro cytotoxicity testing, Kasumi-1; assay type: cell-based
Outline: as §1

Karpas-299 cell line = experiment: DIMSCAN in vitro cytotoxicity testing, Karpas-299; assay type: cell-based
Outline: as §1

KT-16 rhabdoid xenograft = experiment: PPTP in vivo xenograft testing, KT-16; design: species or system mice
EW5 Ewing xenograft = experiment: PPTP in vivo xenograft testing, EW5; design: species or system mice
[1] = test system: Rh10 ALV rhabdomyosarcoma xenograft; experiment: PPTP in vivo xenograft testing, Rh10; design: species or system mice
[2] = 1 mg/kg IP Q4Dx3 repeated at Day 21

Structure (SMILES): C=C1C[C@@H]2CC[C@@]34C[C@H]5O[C@H]6[C@@H](O3)[C@H]3O[C@H](CC[C@@H]3O[C@H]6[C@H]5O4)CC(=O)C[C@@H]3[C@@H](OC)[C@@H](C[C@H](O)CN)O[C@H]3C[C@H]3O[C@@H](CC[C@@H]1O2)C[C@@H](C)C3=C [Eribulin]
- IC50 (Rh41 cell line; Homo sapiens, Rh41, 96 h, read-out: rIC50): 0.14 nM
- Panel rIC50/Line rIC50 (Rh41 cell line; Rh41): 2.00
- Relative in/out% (Rh41 cell line; Rh41): −70%
- Ymin % (observed) (Rh41 cell line; Rh41): 6.63%
- Panel rIC50/Line rIC50 (CHLA-266 cell line; CHLA-266): 0.71
- Relative in/out% (CHLA-266 cell line; CHLA-266): −79%
- Ymin % (observed) (CHLA-266 cell line; CHLA-266): 5.54%
- IC50 (CHLA-266 cell line; Homo sapiens, CHLA-266, 96 h, read-out: rIC50): 0.38 nM
- IC50 (NB-EBc1 cell line; 96 h, read-out: rIC50): 14.8 nM
- Panel rIC50/Line rIC50 (NB-EBc1 cell line; NB-EBc1): 0.02
- Relative in/out% (NB-EBc1 cell line; NB-EBc1): −92%
- Ymin % (observed) (NB-EBc1 cell line; NB-EBc1): 1.76%
- IC50 (CHLA-90 cell line; 96 h, read-out: rIC50): 1.77 nM
- Panel rIC50/Line rIC50 (CHLA-90 cell line; CHLA-90): 0.15
- Relative in/out% (CHLA-90 cell line; CHLA-90): −67%
- Ymin % (observed) (CHLA-90 cell line; CHLA-90): 9.26%
- IC50 (CHLA-136 cell line; 96 h, read-out: rIC50): 2.37 nM
- Panel rIC50/Line rIC50 (CHLA-136 cell line; CHLA-136): 0.11
- Relative in/out% (CHLA-136 cell line; CHLA-136): −65%
- Ymin % (observed) (CHLA-136 cell line; CHLA-136): 9.96%
- IC50 (NALM-6 cell line; Homo sapiens, NALM-6, 96 h, read-out: rIC50): 0.59 nM
- Panel rIC50/Line rIC50 (NALM-6 cell line; NALM-6): 0.46
- Relative in/out% (NALM-6 cell line; NALM-6): −99%
- Ymin % (observed) (NALM-6 cell line; NALM-6): 0.03%
- IC50 (COG-LL-317 cell line; 96 h, read-out: rIC50): < 0.1 nM
- Panel rIC50/Line rIC50 (COG-LL-317 cell line; COG-LL-317): >2.74
- Relative in/out% (COG-LL-317 cell line; COG-LL-317): −99%
- Ymin % (observed) (COG-LL-317 cell line; COG-LL-317): 0.03%
- IC50 (Kasumi-1 cell line; Homo sapiens, Kasumi 1, 96 h, read-out: rIC50): 4.11 nM
- Panel rIC50/Line rIC50 (Kasumi-1 cell line; Kasumi-1): 0.07
- Relative in/out% (Kasumi-1 cell line; Kasumi-1): −86%
- Ymin % (observed) (Kasumi-1 cell line; Kasumi-1): 3.92%
- IC50 (Karpas-299 cell line; Homo sapiens, KARPAS-299, 96 h, read-out: rIC50): < 0.1 nM
- Panel rIC50/Line rIC50 (Karpas-299 cell line; Karpas-299): >2.74
- Relative in/out% (Karpas-299 cell line; Karpas-299): −100%
- Ymin % (observed) (Karpas-299 cell line; Karpas-299): 0.03%
- EFS activity (KT-16 rhabdoid xenograft; 1 mg/kg IP): Low (Low activity = EFS T/C <2)
- Response activity (KT-16 rhabdoid xenograft; 1 mg/kg IP): Low (low activity by a score of <2)
- T/C volume activity (KT-16 rhabdoid xenograft; 1 mg/kg IP): Low (Low activity = T/C >0.45)
- EFS T/C (KT-16 rhabdoid xenograft; [2]): 1.1
- Median final RTV (CD45%) (KT-16 rhabdoid xenograft; [2]): >4
- Time to event (KT-16 rhabdoid xenograft; [2]): 12.1
- Tumor volume T/C (KT-16 rhabdoid xenograft; 1 mg/kg IP, Day 21 or earlier): 0.76
- EFS activity (EW5 Ewing xenograft; 1 mg/kg IP): Int (Intermediate activity = criteria (a) and (b) above, but not having a net reduction in median tumor volume for treated animals at the end of the study)
- Response activity (EW5 Ewing xenograft; 1 mg/kg IP): Int (intermediate activity by a score of ≥2 but <6)
- T/C volume activity (EW5 Ewing xenograft; 1 mg/kg IP): High (High activity = T/C ≤0.15)
- EFS T/C (EW5 Ewing xenograft; [2]): 3.3
- Median final RTV (CD45%) (EW5 Ewing xenograft; [2]): >4
- Time to event (EW5 Ewing xenograft; [2]): 41.3
- Tumor volume T/C (EW5 Ewing xenograft; 1 mg/kg IP, Day 21 or earlier): 0.13
- EFS activity ([1]; 1 mg/kg IP): High (High activity requires: (a) an EFS T/C >2; (b) a significant difference in EFS distributions, and (c) a net reduction in median tumor volume for animals in the treated group at the end of treatment as compared to at treatment initiation)
- Response activity ([1]; 1 mg/kg IP): High (A high level of activity is indicated by a score of 6 or more)
- T/C volume activity ([1]; 1 mg/kg IP): High (High activity = T/C ≤0.15)
- EFS T/C [1, 2]: >3.8
- Median final RTV (CD45%) [1, 2]: 0.0
- Tumor volume T/C ([1]; 1 mg/kg IP, Day 21 or earlier): 0.08
